Experimental data pooled from the literature.
Lines come from different studies, so protocols differ. pEC50: −log10 of the molar value. In brackets after ≈: the same amount, converted by molar mass.

NCCCCCN  activity vs control (Cryptosporidium parvum; parasite growth, imaging; HCT-8; 1 mM, 24 h, intracellular): 96.3%
N#CC(=Cc1cn(-c2ccccc2)nc1-c1ccccc1)C1=NC(=O)CS1  MBC (Klebsiella pneumoniae; microbial killing, broth dilution): 0.25 µg/mL (≈ 0.675 µM)
CN[C@H](CC(C)C)C(=O)N[C@H]1C(=O)N[C@@H](CC(N)=O)C(=O)N[C@H]2C(=O)N[C@H]3C(=O)N[C@H](C(=O)N[C@H](C(=O)O)c4cc(O)cc(O)c4-c4cc3ccc4O)[C@H](O)c3ccc(c(Cl)c3)Oc3cc2cc(c3O[C@@H]2O[C@H](CO)[C@@H](O)[C@H](O)[C@H]2O[C@H]2C[C@](C)(N)[C@H](O)[C@H](C)O2)Oc2ccc(cc2Cl)[C@H]1O  MIC (Streptococcus pneumoniae; microbial growth, broth dilution; ATCC49619): 0.24 µg/mL (≈ 0.166 µM)
O=C1C=C(O)C(=O)c2ccccc21  IC50 (Klebsiella pneumoniae; microbial growth, broth dilution; ATCC700603): 123 µg/mL (≈ 709 µM)
Cc1c(NC(=O)CC2=NC(=O)CS2)c(=O)n(-c2ccccc2)n1C  inhibition zone (Klebsiella pneumoniae; microbial growth, well diffusion; 100000 µg/mL): 25 mm
CC(C)(NC(=O)c1cc2c(F)cc(F)cc2[nH]1)c1cn(Cc2ccc(Cl)c(Cl)c2)nn1  inhibition (Cryptosporidium parvum; parasite growth, imaging; HCT-8; 11 µM, 72 h, intracellular): ~30%
Cc1ccc(-c2nn(-c3ccccc3)cc2C=c2sc(=CC#N)[nH]c2=O)cc1  inhibition zone (Klebsiella pneumoniae; microbial growth, well diffusion; 100000 µg/mL): 16 mm
Cc1ccc(C(C)C)cc1O  IC50 (Klebsiella pneumoniae; microbial growth, broth dilution; ATCC700603): 61.9 µg/mL (≈ 412 µM)
CC(C)(NC(=O)c1cc2c(Cl)cc(Cl)cc2[nH]1)c1cn(Cc2ccc(Cl)c(Cl)c2)nn1  inhibition (Cryptosporidium parvum; parasite growth, imaging; HCT-8; 11 µM, 72 h, intracellular): > 60%
O=C(O)CN1C(=O)/C(=C/c2ccc(-c3ccc(N(c4ccccc4)c4ccccc4)cc3)cc2)NC1=S  MBC (Streptococcus pneumoniae; microbial killing, broth dilution; ATCC49619): 125 µg/mL (≈ 247 µM)
Cc1c(NN=C2SC(C(C#N)=Cc3ccc(Cl)cc3)=NC2=O)c(=O)n(-c2ccccc2)n1C  inhibition zone (Klebsiella pneumoniae; microbial growth, well diffusion; 100000 µg/mL): 16 mm
NCCCCC(=O)O  activity vs control (Cryptosporidium parvum; parasite growth, imaging; HCT-8; 1 mM, 24 h, intracellular): 102%
CCCCS(=O)(=O)Oc1cc(C(C)C)ccc1C  IC50 (Klebsiella pneumoniae; microbial growth, broth dilution; ATCC700603): 95.5 µg/mL (≈ 353 µM)
N#CC(=Cc1ccc([N+](=O)[O-])cc1)C1=NC(=O)C(=Cc2cn(-c3ccccc3)nc2-c2ccccc2)S1  inhibition zone (Klebsiella pneumoniae; microbial growth, well diffusion; 100000 µg/mL): 22 mm
CNCC(=O)O  activity vs control (Cryptosporidium parvum; parasite growth, imaging; HCT-8; 1 mM, 24 h, intracellular): 98%
N#CC(=Cc1ccccc1O)C1=NC(=O)C(=Cc2cn(-c3ccccc3)nc2-c2ccccc2)S1  MBC (Klebsiella pneumoniae; microbial killing, broth dilution): 0.5 µg/mL (≈ 1.05 µM)
Cc1ccc(S(=O)(=O)Oc2cc(C(C)C)ccc2C)cc1  IC50 (Klebsiella pneumoniae; microbial growth, broth dilution; ATCC700603): 279 µg/mL (≈ 918 µM)
O=C(Nc1ccccc1-c1ccc(F)c(F)c1)c1nccnc1C(F)(F)F  EC50 (Alternaria kikuchiana; microbial growth): 0.058 µg/mL
O=C1NC(=S)S/C1=C\c1ccc(-c2ccc(N(c3ccccc3)c3ccccc3)cc2)cc1  MBC (Streptococcus pneumoniae; microbial killing, broth dilution; ATCC49619): > 1000 µg/mL
CCCCC[C@H](O)/C=C/[C@H]1[C@H](O)CC(=O)[C@@H]1C/C=C\CCCC(=O)O  activity vs control (Cryptosporidium parvum; parasite growth, imaging; HCT-8; 50 µM, 24 h, intracellular): 88.5%
O=C1NC(=S)N/C1=C\c1c2ccccc2c(-c2ccc(N(c3ccccc3)c3ccccc3)cc2)c2ccccc12  MIC (Streptococcus pneumoniae; microbial growth, broth dilution; ATCC49619): > 1000 µg/mL
O=S(=O)(Oc1cccc2cccnc12)c1ccccc1  IC50 (Klebsiella pneumoniae; microbial growth, broth dilution; ATCC700603): 340 µg/mL
NCCCCN  activity vs control (Cryptosporidium parvum; parasite growth, imaging; HCT-8; 1 mM, 24 h, intracellular): 110%
CCOC(=O)c1c(N)csc1-c1cn(-c2ccccc2)nc1-c1ccc(C)cc1  inhibition zone (Klebsiella pneumoniae; microbial growth, well diffusion; 100000 µg/mL): 27 mm
O=C1NC(=S)S/C1=C\c1ccc(-c2ccc(N(c3ccccc3)c3ccccc3)cc2)c2ccccc12  MBC (Streptococcus pneumoniae; microbial killing, broth dilution; ATCC49619): > 1000 µg/mL
O=C1C=C(OCc2cn(-c3ccc(Cl)cc3)nn2)C(=O)c2ccccc21  IC50 (Klebsiella pneumoniae; microbial growth, broth dilution; ATCC700603): 348 µg/mL (≈ 951 µM)
O=C(O)CCc1ccc(O)cc1  activity vs control (Cryptosporidium parvum; parasite growth, imaging; HCT-8; 1 mM, 24 h, intracellular): 90.5%
O=C1NC(=S)N/C1=C\c1ccc(-c2ccc(N(c3ccccc3)c3ccccc3)cc2)c2ccccc12  MIC (Streptococcus pneumoniae; microbial growth, broth dilution; ATCC49619): > 1000 µg/mL
CCOC(=O)c1c(N)csc1-c1cn(-c2ccccc2)nc1-c1ccccc1  inhibition zone (Klebsiella pneumoniae; microbial growth, well diffusion; 100000 µg/mL): 22 mm
COc1cccc2cc[nH]c12  EC90 (Cryptosporidium parvum; parasite growth; HCT-8; 24 h, intracellular): 682 µM
O=C(O)CN1C(=O)/C(=C/c2ccc(-c3ccc(N(c4ccccc4)c4ccccc4)cc3)c3ccccc23)NC1=S  MIC (Streptococcus pneumoniae; microbial growth, broth dilution; ATCC49619): > 1000 µg/mL
CC(C)(NC(=O)c1cc2c(F)cc(F)cc2[nH]1)c1cn(Cc2cccc(Cl)c2)nn1  inhibition (Cryptosporidium parvum; parasite growth, imaging; HCT-8; 11 µM, 72 h, intracellular): ~30%
Clc1ccc(-n2cc(COc3cccc4cccnc34)nn2)cc1  IC50 (Klebsiella pneumoniae; microbial growth, broth dilution; ATCC700603): 554 µg/mL (≈ 1650 µM)
Cc1ccc2cc[nH]c2c1  pEC50 (Cryptosporidium parvum; parasite growth; HCT-8; 24 h, intracellular): 3.51
O=C(O)CN1C(=O)/C(=C/c2ccc(-c3ccc(N(c4ccccc4)c4ccccc4)cc3)cc2)SC1=S  MIC (Streptococcus pneumoniae; microbial growth, broth dilution; ATCC49619): 15.6 µg/mL (≈ 29.8 µM)
COc1ccc(-n2cc(COC3=CC(=O)c4ccccc4C3=O)nn2)cc1  IC50 (Klebsiella pneumoniae; microbial growth, broth dilution; ATCC700603): 137 µg/mL (≈ 379 µM)
